Source: ChEMBL document CHEMBL1765017, “Homoisoflavonoids: natural scaffolds with potent and selective monoamine oxidase-B inhibition properties” (J Med Chem, 2011)
pIC50: −log10 of the molar value.

Columns and labels:
[1] = molecular target: T1, Amine oxidase [flavin-containing] B (Homo sapiens, UniProt P27338); test: biochemical; type: cell-based, BTI-TN-5B1-4
T1 sequence (P27338 whole entry): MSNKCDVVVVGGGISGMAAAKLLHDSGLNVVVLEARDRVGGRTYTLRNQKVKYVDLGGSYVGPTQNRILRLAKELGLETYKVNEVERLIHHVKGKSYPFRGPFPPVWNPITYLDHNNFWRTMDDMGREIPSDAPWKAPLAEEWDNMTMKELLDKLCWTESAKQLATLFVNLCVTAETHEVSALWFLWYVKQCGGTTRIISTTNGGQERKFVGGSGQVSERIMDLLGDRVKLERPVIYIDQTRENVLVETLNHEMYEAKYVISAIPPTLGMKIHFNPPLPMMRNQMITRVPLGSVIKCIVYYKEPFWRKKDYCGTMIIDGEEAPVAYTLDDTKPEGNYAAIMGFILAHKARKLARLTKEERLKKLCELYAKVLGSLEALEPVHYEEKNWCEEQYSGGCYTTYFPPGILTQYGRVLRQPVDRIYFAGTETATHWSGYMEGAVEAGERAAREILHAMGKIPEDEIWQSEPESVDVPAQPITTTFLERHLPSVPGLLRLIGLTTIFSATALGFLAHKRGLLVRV

[2] = molecular target: T2, Amine oxidase [flavin-containing] A (Homo sapiens, UniProt P21397); test: Inhibition of human recombinant MAO-A expressed in baculovirus infected BTI-TN-5B1-4 insect sells assessed as hydrogen peroxide production at 100 uM by fluorimetric method; conditions: for inhibition (INH): human, bti-tn-5b1-4, 100 µM; for inhibition at 100 µM: BTI-TN-5B1-4, human
T2 sequence (P21397 whole entry): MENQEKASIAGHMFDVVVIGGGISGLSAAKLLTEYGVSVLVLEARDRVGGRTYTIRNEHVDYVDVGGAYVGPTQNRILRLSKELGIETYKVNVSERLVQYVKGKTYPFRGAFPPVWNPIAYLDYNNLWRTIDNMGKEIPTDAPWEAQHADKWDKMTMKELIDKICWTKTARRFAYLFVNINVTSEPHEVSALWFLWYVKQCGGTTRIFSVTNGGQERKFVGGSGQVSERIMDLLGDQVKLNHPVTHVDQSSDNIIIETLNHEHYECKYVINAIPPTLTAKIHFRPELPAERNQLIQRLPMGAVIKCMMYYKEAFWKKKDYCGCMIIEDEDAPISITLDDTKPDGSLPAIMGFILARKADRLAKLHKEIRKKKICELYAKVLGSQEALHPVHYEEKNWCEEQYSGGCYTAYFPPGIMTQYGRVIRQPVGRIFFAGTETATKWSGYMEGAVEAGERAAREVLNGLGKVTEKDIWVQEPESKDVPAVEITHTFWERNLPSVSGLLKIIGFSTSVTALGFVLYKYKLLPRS
Procedure, shortened: (§1)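 Microsomal human MAO-A or MAO-B from BTI-TN-5B1-4 insect cells infected with recombinant baculovirus carrying the isoform cDNA. p-Tyramine was the substrate for both isoforms. H2O2 production was detected fluorimetrically with the Amplex Red reagent. Compounds were checked for direct reaction with Amplex Red. Highest concentrations tested were 100 μM, or 1 mM for some compounds.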

[3] = molecular target: T2, Amine oxidase [flavin-containing] A; test: Inhibition of human recombinant MAO-A expressed in baculovirus infected BTI-TN-5B1-4 insect sells assessed as hydrogen peroxide production at 50 uM measured after repeated washing by fluorimetric method; conditions: BTI-TN-5B1-4, human
[4] = molecular target: T1, Amine oxidase [flavin-containing] B; test: Inhibition of human recombinant MAO-B expressed in baculovirus infected BTI-TN-5B1-4 insect sells assessed as hydrogen peroxide production at 10 nM by fluorimetric method; conditions: BTI-TN-5B1-4, human
[5] = molecular target: T1, Amine oxidase [flavin-containing] B; test: Inhibition of human recombinant MAO-B expressed in baculovirus infected BTI-TN-5B1-4 insect sells assessed as hydrogen peroxide production at 10 nM measured after repeated washing by fluorimetric method; conditions: BTI-TN-5B1-4, human
[6] = molecular target: T2, Amine oxidase [flavin-containing] A; test: Inhibition of human recombinant MAO-A expressed in baculovirus infected BTI-TN-5B1-4 insect sells assessed as hydrogen peroxide production by fluorimetric method
Homo sapiens = species: Homo sapiens; test: Selectivity index, ratio of IC50 for human MAO-A to IC50 for human MAO-B
Procedure, shortened: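 SI = IC50(hMAO-A)/IC50(hMAO-B). IC50s come from the Amplex Red fluorimetric assay of H2O2 from p-tyramine using baculovirus-expressed human isoforms, mean ± SEM of five experiments.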

[7] = molecular target: T2, Amine oxidase [flavin-containing] A; test: Inhibition of human recombinant MAO-A expressed in baculovirus infected BTI-TN-5B1-4 insect sells assessed as hydrogen peroxide production at 50 uM by fluorimetric method; conditions: BTI-TN-5B1-4, human
[8] = molecular target: T1, Amine oxidase [flavin-containing] B; test: Inhibition of human recombinant MAO-B expressed in baculovirus infected BTI-TN-5B1-4 insect sells assessed as hydrogen peroxide production at 100 uM by fluorimetric method; conditions: for inhibition (INH): human, bti-tn-5b1-4, 100 µM; for inhibition at 100 µM: BTI-TN-5B1-4, human
Procedure, shortened: as §1

[9] = molecular target: T2, Amine oxidase [flavin-containing] A; test: Inhibition of human recombinant MAO-A expressed in baculovirus infected BTI-TN-5B1-4 insect sells assessed as hydrogen peroxide production at 500 uM by fluorimetric method; conditions: BTI-TN-5B1-4, human
Procedure, shortened: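 Microsomal hMAO-A from insect cells (BTI-TN-5B1-4) infected with recombinant baculovirus carrying the hMAO-A cDNA. Fluorimetric Amplex Red assay measures H2O2 formed from p-tyramine, the substrate. Percent inhibition is expressed against control activity, given as pmol p-tyramine oxidised per min. Mean ± SEM of five experiments.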

[10] = molecular target: T2, Amine oxidase [flavin-containing] A; test: Inhibition of human recombinant MAO-A expressed in baculovirus infected BTI-TN-5B1-4 insect sells assessed as hydrogen peroxide production at 500 uM measured after repeated washing by fluorimetric method; conditions: BTI-TN-5B1-4, human
Procedure, shortened: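 Microsomal hMAO-A from insect cells infected with recombinant baculovirus. After exposure to inhibitor, the enzyme was washed repeatedly by centrifugation-ultrafiltration. Remaining activity was then read by Amplex Red fluorescence as H2O2 formed from p-tyramine. Percent inhibition is compared with before washing by ANOVA/Dunnett's. Mean ± SEM, n = 5.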

[11] = molecular target: T1, Amine oxidase [flavin-containing] B; test: Inhibition of human recombinant MAO-B expressed in baculovirus infected BTI-TN-5B1-4 insect sells assessed as hydrogen peroxide production at 1 mM by fluorimetric method; conditions: bti-tn-5b1-4, 1000 µM
Procedure, shortened: as §1

Row | Structure (SMILES) | pIC50 [1] | inhibition (INH) [2] | other results
1 | CN(C)c1ccc(/C=C2\COc3ccccc3C2=O)cc1 | 8.07 | Not Active | –
2 | COc1ccc(/C=C2\COc3ccccc3C2=O)cc1 | 7.23 | Not Active | –
3 | COc1ccc(/C=C2\COc3cc(OC)cc(OC)c3C2=O)cc1 | 5.80 | Not Active | –
4 | O=C1/C(=C/c2ccc(O)cc2)COc2ccccc21 | 7.26 | Not Active | –
5 | O=C1/C(=C/c2ccc(O)cc2)COc2cc(O)cc(O)c21 | 8.06 | – | inhibition at 50 µM [3]: 61.8%; inhibition at 0.01 µM [4]: 48.7%; inhibition at 0.01 µM [5]: 36.2%; pIC50 [6]: 4.94; Ratio IC50 (Homo sapiens): 1330; inhibition at 50 µM [7]: 68.3%
6 | COc1cc(/C=C2\COc3ccccc3C2=O)cc(OC)c1OC | 4.68 | Not Active | –
7 | COc1ccc(/C=C2\COc3ccccc3C2=O)cc1O | 6.32 | Not Active | –
8 | O=C1/C(=C/c2ccc(Cl)cc2)COc2cc(Cl)cc(Cl)c21 | 7.89 | Not Active | –
9 | O=C1c2ccccc2OCC1Cc1ccccc1 (stereo unspecified) | 4.23 | Not Active | –
10 | O=C(O)c1cc(/C=C2\COc3ccccc3C2=O)ccc1O | – | Not Active | inhibition (INH) [8]: Not Active
11 | O=C1c2ccccc2OCC1Cc1ccc(O)cc1 (stereo unspecified) | – | Not Active | inhibition at 100 µM [8]: 40%
12 | O=C1/C(=C/c2ccc(O)c([N+](=O)[O-])c2)COc2ccccc21 | 6.31 | Not Active | –
13 | CC(=O)Nc1ccc(/C=C2\COc3ccccc3C2=O)cc1 | 5.97 | – | pIC50 [6]: 5.68; Ratio IC50 (Homo sapiens): 2
14 | O=c1c(Cc2ccc(Cl)cc2)coc2ccc(Cl)cc12 | – | Not Active | inhibition at 100 µM [8]: 40%
15 | COc1ccc(/C=C2\COc3ccccc3C2=O)c(OC)c1OC | 5.88 | Not Active | –
16 | O=C1/C(=C/c2ccc(O)c(O)c2)COc2ccccc21 | 6.85 | – | pIC50 [6]: 5.32; Ratio IC50 (Homo sapiens): 34
17 | COc1cccc(/C=C2\COc3ccccc3C2=O)c1OC | 5.72 | Not Active | –
18 | O=C(NCCN1CCOCC1)c1ccc(Cl)cc1 [MOCLOBEMIDE] | – | – | inhibition at 500 µM [9]: 86%; inhibition at 500 µM [10]: 11.4%; inhibition (INH) [11]: Not Active

Row | Structure (SMILES) | pIC50 [1] | inhibition (INH) [2] | other results
19 | COc1ccc(Cc2coc3cc(OC)cc(OC)c3c2=O)cc1 | – | Not Active | inhibition at 100 µM [8]: 40%
20 | Nc1ccc(/C=C2\COc3ccccc3C2=O)cc1 | 6.06 | Not Active | –
21 | O=c1c(Cc2ccccc2)coc2ccccc12 | – | Not Active | inhibition (INH) [8]: Not Active
22 | O=C1/C(=C/c2ccc(Cl)cc2)COc2ccc(Cl)cc21 | 7.50 | Not Active | –
23 | O=c1c(Cc2ccc(Cl)cc2)coc2cc(Cl)cc(Cl)c12 | 6.36 | – | inhibition at 100 µM [2]: 40%
24 | O=C1/C(=C/c2ccc(Cl)cc2)COc2ccccc21 | 6.81 | Not Active | –
25 | COc1ccc(/C=C2\COc3ccccc3C2=O)c(O)c1 | 5.88 | – | inhibition at 100 µM [2]: 40%
26 | O=C1c2cc(Cl)ccc2OCC1Cc1ccc(Cl)cc1 (stereo unspecified) | 5.51 | Not Active | –
27 | O=c1c(Cc2ccc(Cl)cc2)coc2ccccc12 | – | Not Active | inhibition (INH) [8]: Not Active
28 | O=C1c2c(Cl)cc(Cl)cc2OCC1Cc1ccc(Cl)cc1 (stereo unspecified) | 5.34 | Not Active | –
29 | Nc1cc(/C=C2\COc3ccccc3C2=O)ccc1O | 6.32 | – | pIC50 [6]: 5.84; Ratio IC50 (Homo sapiens): 3
30 | COc1ccc(Cc2coc3ccccc3c2=O)cc1 | 4.67 | Not Active | –
31 | O=c1c(Cc2ccc(O)cc2)coc2ccccc12 | – | Not Active | inhibition at 100 µM [8]: 40%
32 | COc1cc(/C=C2\COc3ccccc3C2=O)ccc1O | 6.98 | – | inhibition at 100 µM [2]: 40%
33 | O=C1/C(=C/c2ccccc2)COc2ccc(Cl)cc21 | 6.48 | Not Active | –
34 | COc1ccc(/C=C2\COc3ccccc3C2=O)c(OC)c1 | 6.61 | Not Active | –
35 | O=C1/C(=C/c2ccccc2)COc2ccccc21 | 6.32 | Not Active | –
36 | O=C1c2ccccc2OCC1Cc1ccc(Cl)cc1 (stereo unspecified) | 5.13 | Not Active | –
